# In ChEMBL document CHEMBL4689842, “EUbOPEN Chemogenomics Library wave 1” (2021):
# Several values for one entry are separate records, joined by “and”; a condition that tells them apart may be missing. Identical values can stand only once.
# Tested on: Fibroblast
# Assay: Multiplex assay against human fibroblast
# Assay type: toxicity, cell-based
# Method in brief: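 Cells stained live at seeding with Hoechst33342, BioTracker Green Microtubule Cytoskeleton Dye, MitoTracker Red and Annexin V Alexa Fluor 680 were imaged on a CQ1 microscope at 37°C and 5% CO2 after compound addition. Their classification by CellPathfinder machine-learning gating ran from Hoechst high-intensity objects versus normal cells, to healthy, pyknosed or fragmented nuclei among normal cells, to mitotic or apoptotic among pyknosed cells. Tubulin, mitochondrial-mass and membrane-permeability phenotypes are per cents of healthy-nucleus cells.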
# [1] = 12 h, 1 µM, compound concentration 1 uM, replicate 1
# [2] = 12 h, 1 µM, compound concentration 1 uM, replicate 2
# [3] = 12 h, 10 µM, compound concentration 10 uM, replicate 1
# [4] = 12 h, 10 µM, compound concentration 10 uM, replicate 2
# [5] = 24 h, 1 µM, compound concentration 1 uM, replicate 1
# [6] = 24 h, 1 µM, compound concentration 1 uM, replicate 2
# [7] = 24 h, 10 µM, compound concentration 10 uM, replicate 1
# [8] = 24 h, 10 µM, compound concentration 10 uM, replicate 2
# [9] = 48 h, 1 µM, compound concentration 1 uM, replicate 1
# [10] = 48 h, 1 µM, compound concentration 1 uM, replicate 2
# [11] = 48 h, 10 µM, compound concentration 10 uM, replicate 1
# [12] = 48 h, 10 µM, compound concentration 10 uM, replicate 2
smiles,measurement,setting,value
O=C1NCN(c2ccccc2)C12CCN(CCCOc1ccc(F)cc1)CC2 [SPIRAMIDE],Population Apoptotic (%),[1],75%
same,Population Fragmented Nuclei (%),[1],40%
same,Population Healthy Nuclei (%),[1],31%
same,Population Hoechst High Intensity Objects (%),[1],15%
same,Population Membrane Permeable-Phenotype (%),[1],22%
same,Population Mitochondria Different-Phenotype (%),[1],11%
same,Population Mitotic Cells (%),[1],24%
same,Population Normal (%),[1],84%
same,Population Pyknosed Nuclei (%),[1],28%
same,Population Tubulin-Different-Phenotype (%),[1],33%
same,Total Cell Count,[1],136
same,Population Apoptotic (%),[2],0%
same,Population Fragmented Nuclei (%),[2],10%
same,Population Healthy Nuclei (%),[2],88%
same,Population Hoechst High Intensity Objects (%),[2],7%
same,Population Membrane Permeable-Phenotype (%),[2],0%
same,Population Mitochondria Different-Phenotype (%),[2],10%
same,Population Mitotic Cells (%),[2],100%
same,Population Normal (%),[2],92%
same,Population Pyknosed Nuclei (%),[2],1%
same,Population Tubulin-Different-Phenotype (%),[2],6%
same,Total Cell Count,[2],74
same,Population Apoptotic (%),[3],66%
same,Population Fragmented Nuclei (%),[3],25%
same,Population Healthy Nuclei (%),[3],44%
same,Population Hoechst High Intensity Objects (%),[3],13%
same,Population Membrane Permeable-Phenotype (%),[3],6%
same,Population Mitochondria Different-Phenotype (%),[3],54%
same,Population Mitotic Cells (%),[3],33%
same,Population Normal (%),[3],86%
same,Population Pyknosed Nuclei (%),[3],30%
same,Population Tubulin-Different-Phenotype (%),[3],82%
same,Total Cell Count,[3],162
same,Population Apoptotic (%),[4],50%
same,Population Fragmented Nuclei (%),[4],3%
same,Population Healthy Nuclei (%),[4],88%
same,Population Hoechst High Intensity Objects (%),[4],8%
same,Population Membrane Permeable-Phenotype (%),[4],2%
same,Population Mitochondria Different-Phenotype (%),[4],27%
same,Population Mitotic Cells (%),[4],50%
same,Population Normal (%),[4],91%
same,Population Pyknosed Nuclei (%),[4],7%
same,Population Tubulin-Different-Phenotype (%),[4],12%
same,Total Cell Count,[4],91
same,Population Apoptotic (%),[5],57%
same,Population Fragmented Nuclei (%),[5],31%
same,Population Healthy Nuclei (%),[5],45%
same,Population Hoechst High Intensity Objects (%),[5],13%
same,Population Membrane Permeable-Phenotype (%),[5],25%
same,Population Mitochondria Different-Phenotype (%),[5],5%
same,Population Mitotic Cells (%),[5],42%
same,Population Normal (%),[5],86%
same,Population Pyknosed Nuclei (%),[5],22%
same,Population Tubulin-Different-Phenotype (%),[5],44%
same,Total Cell Count,[5],132
same,Population Apoptotic (%),[6],0%
same,Population Fragmented Nuclei (%),[6],7%
same,Population Healthy Nuclei (%),[6],89%
same,Population Hoechst High Intensity Objects (%),[6],6%
same,Population Membrane Permeable-Phenotype (%),[6],2%
same,Population Mitochondria Different-Phenotype (%),[6],7%
same,Population Mitotic Cells (%),[6],100%
same,Population Normal (%),[6],93%
same,Population Pyknosed Nuclei (%),[6],3%
same,Population Tubulin-Different-Phenotype (%),[6],7%
same,Total Cell Count,[6],76
same,Population Apoptotic (%),[7],70%
same,Population Fragmented Nuclei (%),[7],20%
same,Population Healthy Nuclei (%),[7],60%
same,Population Hoechst High Intensity Objects (%),[7],16%
same,Population Membrane Permeable-Phenotype (%),[7],10%
same,Population Mitochondria Different-Phenotype (%),[7],44%
same,Population Mitotic Cells (%),[7],29%
same,Population Normal (%),[7],83%
same,Population Pyknosed Nuclei (%),[7],18%
same,Population Tubulin-Different-Phenotype (%),[7],85%
same,Total Cell Count,[7],177
same,Population Apoptotic (%),[8],27%
same,Population Fragmented Nuclei (%),[8],3%
same,Population Healthy Nuclei (%),[8],78%
same,Population Hoechst High Intensity Objects (%),[8],6%
same,Population Membrane Permeable-Phenotype (%),[8],2%
same,Population Mitochondria Different-Phenotype (%),[8],21%
same,Population Mitotic Cells (%),[8],72%
same,Population Normal (%),[8],93%
same,Population Tubulin-Different-Phenotype (%),[8],10%
same,Total Cell Count,[8],118
same,Population Apoptotic (%),[9],60%
same,Population Fragmented Nuclei (%),[9],36%
same,Population Healthy Nuclei (%),[9],45%
same,Population Hoechst High Intensity Objects (%),[9],14%
same,Population Membrane Permeable-Phenotype (%),[9],32%
same,Population Mitochondria Different-Phenotype (%),[9],5%
same,Population Mitotic Cells (%),[9],40%
same,Population Normal (%),[9],85%
same,Population Pyknosed Nuclei (%),[9],17%
same,Population Tubulin-Different-Phenotype (%),[9],34%
same,Total Cell Count,[9],133
same,Population Apoptotic (%),[10],0%
same,Population Fragmented Nuclei (%),[10],15%
same,Population Healthy Nuclei (%),[10],83%
same,Population Hoechst High Intensity Objects (%),[10],5%
same,Population Membrane Permeable-Phenotype (%),[10],13%
same,Population Mitochondria Different-Phenotype (%),[10],0%
same,Population Mitotic Cells (%),[10],100%
same,Population Normal (%),[10],94%
same,Population Pyknosed Nuclei (%),[10],0%
same,Population Tubulin-Different-Phenotype (%),[10],36%
same,Total Cell Count,[10],137
same,Population Apoptotic (%),[11],69%
same,Population Fragmented Nuclei (%),[11],31%
same,Population Healthy Nuclei (%),[11],59%
same,Population Hoechst High Intensity Objects (%),[11],22%
same,Population Membrane Permeable-Phenotype (%),[11],3%
same,Population Mitochondria Different-Phenotype (%),[11],47%
same,Population Mitotic Cells (%),[11],30%
same,Population Normal (%),[11],77%
same,Population Pyknosed Nuclei (%),[11],9%
same,Population Tubulin-Different-Phenotype (%),[11],80%
same,Total Cell Count,[11],186
same,Population Apoptotic (%),[12],50%
same,Population Healthy Nuclei (%),[12],64%
same,Population Hoechst High Intensity Objects (%),[12],9%
same,Population Membrane Permeable-Phenotype (%),[12],8%
same,Population Mitochondria Different-Phenotype (%),[12],2%
same,Population Mitotic Cells (%),[12],50%
same,Population Normal (%),[12],90%
same,Population Pyknosed Nuclei (%),[12],3%
same,Population Tubulin-Different-Phenotype (%),[12],29%
same,Total Cell Count,[12],123
C[C@@]1(C(=O)Nc2ccc(F)nc2)CCCN1c1nc(Nc2cc(C3CC3)n[nH]2)c2cccn2n1 [BMS-754807],Population Apoptotic (%),[1],63%
same,Population Fragmented Nuclei (%),[1],36%
same,Population Healthy Nuclei (%),[1],50%
same,Population Hoechst High Intensity Objects (%),[1],10%
same,Population Membrane Permeable-Phenotype (%),[1],18%
same,Population Mitochondria Different-Phenotype (%),[1],13%
same,Population Mitotic Cells (%),[1],36%
same,Population Normal (%),[1],89%
same,Population Pyknosed Nuclei (%),[1],13%
same,Population Tubulin-Different-Phenotype (%),[1],69%
same,Total Cell Count,[1],257
same,Population Apoptotic (%),[2],66%
same,Population Fragmented Nuclei (%),[2],75%
same,Population Healthy Nuclei (%),[2],16%
same,Population Hoechst High Intensity Objects (%),[2],28%
same,Population Membrane Permeable-Phenotype (%),[2],50%
same,Population Mitochondria Different-Phenotype (%),[2],33%
same,Population Mitotic Cells (%),[2],33%
same,Population Normal (%),[2],71%
same,Population Pyknosed Nuclei (%),[2],8%
same,Population Tubulin-Different-Phenotype (%),[2],66%
same,Total Cell Count,[2],52
same,Population Apoptotic (%),[3],63% and 78%
same,Population Fragmented Nuclei (%),[3],22% and 25%
same,Population Healthy Nuclei (%),[3],42%
same,Population Hoechst High Intensity Objects (%),[3],16% and 15%
same,Population Mitotic Cells (%),[3],36% and 21%
same,Population Normal (%),[3],84%
same,Population Pyknosed Nuclei (%),[3],34% and 16%
same,Total Cell Count,[3],75 and 165
same,Population Apoptotic (%),[4],80% and 33%
same,Population Healthy Nuclei (%),[4],37% and 58%
same,Population Hoechst High Intensity Objects (%),[4],29% and 13%
same,Population Membrane Permeable-Phenotype (%),[4],17% and 22%
same,Population Normal (%),[4],70% and 86%
same,Total Cell Count,[4],87 and 53
same,Population Apoptotic (%),[5],63%
same,Population Fragmented Nuclei (%),[5],27%
same,Population Healthy Nuclei (%),[5],55%
same,Population Hoechst High Intensity Objects (%),[5],9%
same,Population Membrane Permeable-Phenotype (%),[5],10%
same,Population Mitochondria Different-Phenotype (%),[5],26%
same,Population Mitotic Cells (%),[5],36%
same,Population Normal (%),[5],90%
same,Population Pyknosed Nuclei (%),[5],16%
same,Population Tubulin-Different-Phenotype (%),[5],70%
same,Total Cell Count,[5],219
same,Population Apoptotic (%),[6],75%
same,Population Fragmented Nuclei (%),[6],65%
same,Population Healthy Nuclei (%),[6],19%
same,Population Hoechst High Intensity Objects (%),[6],40%
same,Population Membrane Permeable-Phenotype (%),[6],40%
same,Population Mitochondria Different-Phenotype (%),[6],40%
same,Population Mitotic Cells (%),[6],25%
same,Population Normal (%),[6],59%
same,Population Pyknosed Nuclei (%),[6],15%
same,Population Tubulin-Different-Phenotype (%),[6],60%
same,Total Cell Count,[6],44
same,Population Apoptotic (%),[7],41% and 63%
same,Population Fragmented Nuclei (%),[7],26% and 20%
same,Population Healthy Nuclei (%),[7],53% and 63%
same,Population Hoechst High Intensity Objects (%),[7],21% and 13%
same,Population Membrane Permeable-Phenotype (%),[7],35% and 15%
same,Population Mitotic Cells (%),[7],58% and 36%
same,Population Normal (%),[7],78% and 86%
same,Population Pyknosed Nuclei (%),[7],19% and 15%
same,Total Cell Count,[7],80 and 166
same,Population Apoptotic (%),[8],60% and 37%
same,Population Healthy Nuclei (%),[8],28% and 47%
same,Population Mitochondria Different-Phenotype (%),[8],25% and 59%
same,Population Mitotic Cells (%),[8],40% and 62%
same,Population Normal (%),[8],68% and 90%
same,Total Cell Count,[8],83 and 51
same,Population Apoptotic (%),[11],92%
same,Population Fragmented Nuclei (%),[11],35%
same,Population Healthy Nuclei (%),[11],39%
same,Population Hoechst High Intensity Objects (%),[11],27%
same,Population Membrane Permeable-Phenotype (%),[11],23%
same,Population Mitochondria Different-Phenotype (%),[11],28%
same,Population Mitotic Cells (%),[11],7%
same,Population Normal (%),[11],72%
same,Population Pyknosed Nuclei (%),[11],24%
same,Population Tubulin-Different-Phenotype (%),[11],85%
same,Total Cell Count,[11],73
same,Population Apoptotic (%),[12],70%
same,Population Fragmented Nuclei (%),[12],27%
same,Population Healthy Nuclei (%),[12],56%
same,Population Hoechst High Intensity Objects (%),[12],9%
same,Population Membrane Permeable-Phenotype (%),[12],24%
same,Population Mitochondria Different-Phenotype (%),[12],43%
same,Population Mitotic Cells (%),[12],30%
same,Population Normal (%),[12],90%
same,Population Pyknosed Nuclei (%),[12],15%
same,Population Tubulin-Different-Phenotype (%),[12],100%
same,Total Cell Count,[12],72
